Measured values collected from several papers.
Compare with care: the assays were run in different laboratories.

SMILES | assay | test system | conditions | quantity | value
O=C1NC(=O)/C(=C/c2ccc3ncnc(N4CCC(F)(F)CC4)c3n2)S1 | – | – | – | logP | 2.51
COc1cc(N2CCC(N3CCN(C)CC3)CC2)ccc1Nc1ncc(Cl)c(Nc2ccccc2P(C)(C)=O)n1 | – | – | – | logP | 2.69
CNC(=O)c1ccc(-c2cnn3ccc(C(=O)N(C[C@H]4CCC(=O)O4)c4ccc(OC(F)(F)F)cc4)cc23)cc1 | – | female C57BL/6 mouse, plasma | oral, 10 mg/kg, 1 h | concentration | 31.4 nM
O=C1NC(=O)/C(=C/c2ccc3ncnc(N4CCCCC4)c3n2)S1 | – | – | – | logP | 2.33
CCN1CCN(Cc2ccc(NC(=O)c3ccc(C)c(NC(=O)c4cncc(-c5cccs5)c4)c3)cc2C(F)(F)F)CC1 | – | mouse, plasma | intraperitoneal, 20 mg/kg, single dose | half-life | 2.52 h
O=c1ccc2ccc(O)cc2o1 | metabolic stability | dog, liver microsomes | – | scaled CLint | 1720 mL/min/kg
CN(C)CC#Cc1ccc2[nH]c3c(c2c1)-c1nc(N)ncc1CCC3 | – | male CD-1 mouse, plasma | intraperitoneal, 30 mg/kg, 1 h, single dose | concentration | 697 ng/mL
CCN1CCN(C(=O)c2ccc(-n3nc(-c4cccnc4)c4c3-c3sc(NC(C)=O)nc3CC4)cc2)CC1 | – | – | – | logP | 3.16
CCOC(=O)c1cc(Cl)cc(NC(=O)c2sc(Cl)cc2S(=O)(=O)N(C)c2ccc(OCC)c(OC)c2)c1 | – | male C57BL/6 mouse, brain | intraperitoneal, 10 mg/kg, 1 h | concentration | 6.45 ng/g
CN(C(=O)c1ccn2ncc(-c3ccc(C(N)=O)cc3)c2c1)c1ccc(C#N)cn1 | – | female C57BL/6 mouse, plasma | oral, 10 mg/kg, 4 h | concentration | 519 nM
CCOc1ccc2ccc(=O)oc2c1 | metabolic stability | male beagle dog, hepatocytes | 1 µM | hepatocyte CLint | > 46.2 µL/min/10⁶ cells
CCOC(=O)CN(C(=O)c1ccn2ncc(-c3ccc(C(=O)NC)cc3)c2c1)c1ccc(Cl)cc1 | – | female C57BL/6 mouse, plasma | oral, 10 mg/kg, 4 h | concentration | 150 nM
Cc1cc2sc(N)nc2c2cccnc12 | – | female BALB/c mouse, plasma | intraperitoneal, 30 mg/kg, 24 h, single dose | concentration | 32.7 ng/mL
